Source: ChEMBL document CHEMBL1137181, “Synthesis and DP-IV inhibition of cyano-pyrazoline derivatives as potent anti-diabetic agents” (Bioorg Med Chem Lett, 2004)

Tests used:
Dipeptidyl peptidase 4 [1] = molecular target: Dipeptidyl peptidase 4 (Rattus norvegicus, UniProt P14740); experiment: Inhibitory concentration against rat dipeptidyl peptidase IV
Outline: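 Rat plasma (20 µL) as enzyme source, incubated 1 h at room temperature, pH 7.8, with Ala-Pro-AFC (40 µM) ± inhibitor dissolved in DMSO (5% final in assay). Released AFC read by fluorescence (ex 360 nm, em 485 nm). IC50 obtained by curve analysis.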

Dipeptidyl peptidase 4 [2] = molecular target: Dipeptidyl peptidase 4 (Sus scrofa, UniProt P22411); experiment: Inhibitory concentration against dipeptidyl peptidase IV of porcine kidney; type: functional, tissue-based
Dipeptidyl peptidase 4 (Sus scrofa, UniProt P22411), sequence (P22411 whole entry): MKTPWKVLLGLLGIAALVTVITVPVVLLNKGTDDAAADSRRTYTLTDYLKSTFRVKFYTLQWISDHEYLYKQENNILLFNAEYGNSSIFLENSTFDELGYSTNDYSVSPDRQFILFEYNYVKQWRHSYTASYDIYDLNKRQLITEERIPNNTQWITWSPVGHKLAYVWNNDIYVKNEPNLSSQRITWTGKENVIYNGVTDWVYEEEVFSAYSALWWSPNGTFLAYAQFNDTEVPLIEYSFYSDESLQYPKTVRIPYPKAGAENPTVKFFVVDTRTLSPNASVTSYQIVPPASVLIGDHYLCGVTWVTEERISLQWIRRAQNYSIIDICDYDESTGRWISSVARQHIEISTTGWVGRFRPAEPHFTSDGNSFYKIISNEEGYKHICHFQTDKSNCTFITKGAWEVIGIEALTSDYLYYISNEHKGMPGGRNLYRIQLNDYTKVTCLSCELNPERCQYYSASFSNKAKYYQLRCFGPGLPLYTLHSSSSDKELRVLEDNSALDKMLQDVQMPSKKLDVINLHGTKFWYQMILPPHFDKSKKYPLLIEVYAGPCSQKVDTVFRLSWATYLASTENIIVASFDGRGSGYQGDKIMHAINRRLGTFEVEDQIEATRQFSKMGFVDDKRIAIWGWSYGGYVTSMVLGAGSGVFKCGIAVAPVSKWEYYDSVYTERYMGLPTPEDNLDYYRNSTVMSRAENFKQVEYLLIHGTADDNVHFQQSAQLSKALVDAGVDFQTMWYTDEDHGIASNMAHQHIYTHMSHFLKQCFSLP
Outline: (§1)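 DP-IV activity from Caco-2 cells or porcine kidney, measured as AFC fluorescence (ex 360 nm, em 485 nm) liberated from Ala-Pro-AFC with or without inhibitor. Compounds in DMSO, 5% in assay mixture. IC50 obtained by curve analysis.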

[3] = molecular target: Dipeptidyl peptidase 4 (Mus musculus) (UniProt P28843); experiment: Effective dose for inhibition of dipeptidyl peptidase IV in mice after 1 hr subcutaneous administration; type: functional, organism-based
Dipeptidyl peptidase 4 (Mus musculus), sequence (P28843 whole entry, looked up): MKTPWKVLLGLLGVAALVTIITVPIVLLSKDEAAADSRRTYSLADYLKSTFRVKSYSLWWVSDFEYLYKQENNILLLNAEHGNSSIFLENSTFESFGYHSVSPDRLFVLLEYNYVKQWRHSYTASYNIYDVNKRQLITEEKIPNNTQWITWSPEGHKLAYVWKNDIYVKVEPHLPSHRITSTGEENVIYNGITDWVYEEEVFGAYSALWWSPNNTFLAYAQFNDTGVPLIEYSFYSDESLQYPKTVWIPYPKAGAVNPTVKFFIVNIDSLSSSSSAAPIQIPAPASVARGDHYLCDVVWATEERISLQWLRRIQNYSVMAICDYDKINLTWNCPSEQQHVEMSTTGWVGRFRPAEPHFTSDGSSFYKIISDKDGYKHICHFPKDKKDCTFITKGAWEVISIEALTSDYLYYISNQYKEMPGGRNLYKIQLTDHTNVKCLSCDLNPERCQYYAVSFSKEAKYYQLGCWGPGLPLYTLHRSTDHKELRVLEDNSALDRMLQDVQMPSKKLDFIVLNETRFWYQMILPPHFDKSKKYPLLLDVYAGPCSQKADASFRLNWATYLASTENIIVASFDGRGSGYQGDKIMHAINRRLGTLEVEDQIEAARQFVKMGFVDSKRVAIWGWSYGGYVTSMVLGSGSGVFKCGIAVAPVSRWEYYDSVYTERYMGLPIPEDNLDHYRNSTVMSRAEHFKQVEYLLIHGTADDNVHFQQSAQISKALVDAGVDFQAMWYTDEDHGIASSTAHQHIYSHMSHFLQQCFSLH

Dipeptidyl peptidase 4 [4] = molecular target: Dipeptidyl peptidase 4 (Homo sapiens, UniProt P27487); experiment: Inhibitory concentration against dipeptidyl peptidase IV in Caco-2 cell assay; type: functional, cell-based; outline: as §1
Dipeptidyl peptidase 4 (Homo sapiens, UniProt P27487), sequence (P27487 whole entry): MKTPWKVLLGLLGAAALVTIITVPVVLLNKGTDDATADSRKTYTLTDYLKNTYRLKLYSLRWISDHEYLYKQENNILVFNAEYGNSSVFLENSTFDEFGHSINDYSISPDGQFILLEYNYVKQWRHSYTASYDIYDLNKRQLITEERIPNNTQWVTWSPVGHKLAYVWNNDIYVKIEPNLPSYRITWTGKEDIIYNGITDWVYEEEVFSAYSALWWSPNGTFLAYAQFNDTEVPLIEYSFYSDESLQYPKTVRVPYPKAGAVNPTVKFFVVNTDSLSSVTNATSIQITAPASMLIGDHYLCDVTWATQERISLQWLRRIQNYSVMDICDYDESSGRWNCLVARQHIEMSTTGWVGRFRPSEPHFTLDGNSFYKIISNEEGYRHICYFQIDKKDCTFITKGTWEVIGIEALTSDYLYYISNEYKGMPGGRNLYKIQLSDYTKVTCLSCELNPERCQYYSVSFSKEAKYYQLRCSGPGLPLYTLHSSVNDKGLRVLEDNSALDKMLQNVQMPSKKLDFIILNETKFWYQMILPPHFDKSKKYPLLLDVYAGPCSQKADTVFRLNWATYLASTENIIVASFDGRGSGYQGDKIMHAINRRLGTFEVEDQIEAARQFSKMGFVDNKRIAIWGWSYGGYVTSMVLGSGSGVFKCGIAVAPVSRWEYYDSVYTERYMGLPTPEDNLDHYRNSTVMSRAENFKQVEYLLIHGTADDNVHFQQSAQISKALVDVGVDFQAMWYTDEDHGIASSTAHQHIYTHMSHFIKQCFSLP

Dipeptidyl peptidase 4 (Rattus norvegicus, UniProt P14740), sequence (P14740 whole entry): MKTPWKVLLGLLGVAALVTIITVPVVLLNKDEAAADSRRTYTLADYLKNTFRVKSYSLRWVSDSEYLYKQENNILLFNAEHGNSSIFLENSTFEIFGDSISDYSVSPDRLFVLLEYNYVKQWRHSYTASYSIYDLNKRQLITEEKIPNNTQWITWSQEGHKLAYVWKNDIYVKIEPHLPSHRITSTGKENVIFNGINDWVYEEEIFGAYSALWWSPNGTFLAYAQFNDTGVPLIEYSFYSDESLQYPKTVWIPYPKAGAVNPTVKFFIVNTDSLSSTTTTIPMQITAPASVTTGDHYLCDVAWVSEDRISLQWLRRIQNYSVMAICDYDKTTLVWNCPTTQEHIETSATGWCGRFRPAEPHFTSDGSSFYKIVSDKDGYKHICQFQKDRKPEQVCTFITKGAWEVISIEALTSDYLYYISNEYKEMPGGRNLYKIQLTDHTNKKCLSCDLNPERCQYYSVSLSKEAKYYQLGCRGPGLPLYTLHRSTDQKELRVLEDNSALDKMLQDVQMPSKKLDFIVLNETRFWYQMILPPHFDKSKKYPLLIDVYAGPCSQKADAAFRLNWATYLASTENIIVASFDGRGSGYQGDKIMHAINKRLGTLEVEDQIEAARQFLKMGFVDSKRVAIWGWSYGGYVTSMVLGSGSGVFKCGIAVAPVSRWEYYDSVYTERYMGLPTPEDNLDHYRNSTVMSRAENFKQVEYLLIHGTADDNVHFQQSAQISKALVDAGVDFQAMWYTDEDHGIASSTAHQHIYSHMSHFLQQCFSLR

Compound	IC50 (Dipeptidyl peptidase 4 [1]) [µM]	other results
N#CC1CC=NN1C(=O)CNC1C2CC3CC(C2)CC1C3 (stereo not drawn)	3.2	–
N#CC1CC=NN1C(=O)CNC1CCCC1 (stereo not drawn)	1.3	–
N#CC1CC=NN1C(=O)CNC12CC3CC(CC(C3)C1)C2 (stereo not drawn)	1.5	–
CC(C)(C)NCC(=O)N1N=CCC1C#N (stereo in doubt; 5a)	24.4	–
N#CC1CC=NN1C(=O)CNC1CCCCC1 (stereo in doubt; 5c)	2.8	–
N#Cc1ccc(NCCNCC(=O)N2N=CC[C@@H]2C#N)nc1	5.2	IC50 (Dipeptidyl peptidase 4 [2]): 6.82 µM
N#CC1CC=NN1C(=O)CNCCNc1ccc([N+](=O)[O-])cn1 (stereo not drawn)	1.2	–
N#CC1CC=NN1C(=O)CNC1CCCCCCC1 (stereo not drawn)	2.6	–
N#Cc1ccc(NCCNCC(=O)N2N=CCC2C#N)nc1 (stereo not drawn)	0.8	ED50 [3]: 4.1 mg/kg; IC50 (Dipeptidyl peptidase 4 [2]): 0.96 µM
N#CC1CC=NN1C(=O)CNC12CC3CC(CC(O)(C3)C1)C2 (stereo not drawn)	6.4	–
CCC(C)[C@@H](N)C(=O)N1N=CCC1C#N (stereo partly drawn)	0.22	ED50 [3]: 16.1 mg/kg; IC50 (Dipeptidyl peptidase 4 [2]): 0.08 µM; IC50 (Dipeptidyl peptidase 4 [4]): 0.13 µM
N#CC1CC=NN1C(=O)CNC1CCC(Nc2ccc([N+](=O)[O-])cn2)CC1 (stereo not drawn)	1.2	–
N#Cc1ccc(NCCNCC(=O)N2NCC[C@H]2C#N)nc1	0.06	–
CC(C)[C@@H](N)C(=O)N1N=CCC1C#N (stereo partly drawn)	1.9	–

More lines, in order of falling IC50 (Dipeptidyl peptidase 4 [1]), values ahead:

IC50 (Dipeptidyl peptidase 4 [1]) [µM]	Compound	other results
4.4	N#CC1CC=NN1C(=O)CNC1CCC(NC(=O)c2ccccc2)CC1 (stereo not drawn)	–
4.3	CC(C)C[C@H](N)C(=O)N1N=CCC1C#N (stereo partly drawn)	–
2.3	N#CC1CC=NN1C(=O)CNC1CCCCC1 (stereo in doubt; 1g)	–
2.1	N#CC1CC=NN1C(=O)CNC1CC2CCC1C2 (stereo not drawn)	–
1.2	C[C@@H](N)C(=O)N1N=CCC1C#N (stereo partly drawn)	–
0.66	N#CC1CC=NN1C(=O)[C@H](CCCCN)NC(=O)OCc1ccccc1 (stereo partly drawn)	–
0.36	N#Cc1ccc(NCCNCC(=O)N2N=CC[C@H]2C#N)nc1	IC50 (Dipeptidyl peptidase 4 [2]): 0.44 µM
